Source: PubChem
NR2E3 ag-1 – NR2E3 (human) agonism | inhibition of corepressor binding, % at 4.78 µM | 320,000 compounds, 0.12% hits | Q9Y5X4 | GST-NR2E3/biotin-RetCOR TR-FRET, 1536-well | AID 2300;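 active = percent inhibition above the cutoff of mean plus 3 SD of all tested compounds, set per screening campaign, cut at about 20% in these data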;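 also: 0% = DMSO wells and 100% = biotin wells as full block of FRET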
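Test system: GST-NR2E3 and biotin-RetCOR proteins | Quantity: 1.35 nM GST-tagged NR2E3 final | Medium: Tris pH 7.5 | Also added: 7 nM biotin-RetCOR | Dosing: Compound at 4.8 µM, single dose | Timing: 5 h at 4 °C | Detection: Time-resolved FRET | Read-out basis: Percent inhibition | Benchmarks: Biotin wells as high control, 0.6% DMSO wells as low control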
Neddyl block – cullin neddylation inhibition; P61081+Q13564; TR-FRET cullin neddylation, biochemical; calls only at 25 µM; 360,000 compounds, 0.58% hits; AID 651699; in the data active = inhibition above about 36%
Target sequence (P61081 whole entry, looked up): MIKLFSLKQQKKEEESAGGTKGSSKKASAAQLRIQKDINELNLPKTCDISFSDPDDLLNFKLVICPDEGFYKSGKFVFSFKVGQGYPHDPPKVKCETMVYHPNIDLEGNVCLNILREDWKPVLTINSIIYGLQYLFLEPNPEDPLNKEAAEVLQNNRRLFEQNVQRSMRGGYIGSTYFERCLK
Target sequence (Q13564 whole entry, looked up): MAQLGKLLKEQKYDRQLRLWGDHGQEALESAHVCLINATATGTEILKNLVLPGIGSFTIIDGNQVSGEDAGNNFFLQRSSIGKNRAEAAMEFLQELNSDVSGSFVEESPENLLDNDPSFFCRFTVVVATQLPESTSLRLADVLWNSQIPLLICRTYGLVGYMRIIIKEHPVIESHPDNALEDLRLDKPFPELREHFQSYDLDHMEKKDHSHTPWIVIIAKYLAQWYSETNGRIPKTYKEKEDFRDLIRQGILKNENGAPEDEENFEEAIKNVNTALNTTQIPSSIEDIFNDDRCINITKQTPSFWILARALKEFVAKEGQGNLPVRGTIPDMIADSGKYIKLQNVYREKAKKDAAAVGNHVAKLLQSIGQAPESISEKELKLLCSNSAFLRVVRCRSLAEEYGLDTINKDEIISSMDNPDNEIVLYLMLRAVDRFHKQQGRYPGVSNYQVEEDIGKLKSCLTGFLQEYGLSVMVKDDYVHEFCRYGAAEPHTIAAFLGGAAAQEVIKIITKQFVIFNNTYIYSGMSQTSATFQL
NR2E3 ag-2 – human photoreceptor-specific nuclear receptor agonism; CHO-S Gal4-NCOR/VP16-NR2E3 two-hybrid, luciferase; AID 602229; inhibition of corepressor binding, % at 3.98 µM; 360,000 compounds, 0.35% hits; Q9Y5X4;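 active = inhibition above the mean of all tested compounds plus 3 SD, cut at about 70% in these data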;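 also: 0% = DMSO with NR2E3 transfected cells and 100% = cells lacking NR2E3 construct; higher means lower luciferase signal from less NR2E3 corepressor binding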
PG9 Ab binder – binds the HIV-1 gp120 antibody PG9. TR-FRET gp120-PG9 antibody binding. inhibition, % at 6.7 µM. 360,000 compounds, 0.43% hits. AID 624416; in the data active = inhibition above about 8.5%
Rev-erbA mod – modulates human Rev-erb alpha binding to DNA; AID 1259318; 370,000 compounds, 0.79% hits; Rev-erbα–FITC-DNA binding, fluorescence polarization, 90 min; activity, % at 10 µM; P20393;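 active = activity above about 14%, limit read from the data; passing the limit was not always enough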;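 also: 0% = DMSO wells with 35 nM protein and 100% = DMSO wells with 750 nM protein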
NR2E3 ag conf – confirmation of human NR2E3 agonists; shares compounds with NR2E3 ag-2; CHO-S mammalian two-hybrid NR2E3-NCOR, luciferase luminescence; inhibition, % at 3.98 µM; 2,300 compounds, 51% hits;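 active = average inhibition above a cutoff equal to the mean inhibition of all tested compounds plus one SD, cut at about 70% in these data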;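 also: 0% = DMSO in NR2E3 cells and 100% = DMSO in cells lacking NR2E3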
GAL4-VP16 luc – GAL4-VP16 reporter inhibition in NR2E3 agonist counterscreen | CHO-S GAL4-VP16 luciferase reporter, luminescence | AID 624379 | inhibition, % at 3.98 µM | 2,300 compounds, 29% hits | shares compounds with NR2E3 ag-2;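 active = mean inhibition above a cutoff equal to the average over all tested compounds plus one standard deviation, cut at about 70% in these data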;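 also: luciferase from a UAS reporter driven by GAL4-VP16 transactivation; 0% = DMSO with VP16-transfected cells and 100% = DMSO with cells lacking VP16; higher means less reporter light so more repression of VP16 activity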
An asterisk follows results filed as active; i = inactive; . = no result given. Sampled rows, rich in hits. Any-hit rate of the full collection: about 2%.

SMILES	NR2E3 ag-1	Neddyl block	NR2E3 ag-2	PG9 Ab binder	Rev-erbA mod	NR2E3 ag conf	GAL4-VP16 luc
COc1cccc2c1C(=O)c1c(O)c3c(c(O)c1C2=O)CC(O)(C(C)=O)CC3OC1CC(N(C)C)C(O)C(C)O1 (centres undefined)	.	i	88*	-9	15	100*	52
Cc1ccc(C)c(NC(=O)CN(C)C(=O)c2cccc(S(=O)(=O)N3CCN(Cc4ccccc4)CC3)c2)c1	0	i	59	0	0	51	48
C/C(=N/NS(=O)(=O)c1ccc(CC(C)C)cc1)c1ccncc1	-2	i	104*	0	-2	21	45
COc1ccc(/C=C/C(=O)c2ccc3c(c2)OCO3)cc1OC	1	i	-10	-2	-8	.	.
Cc1cccc(C)c1NC(=O)C(c1ccccc1)N(C)CCc1ccccc1 (centres undefined)	.	i	-36	-1	-6	.	.
Cc1ccc(C(=O)NC(C)C2CC3CCC2C3)cc1 (centres undefined)	0	i	8	-2	-4	.	.
Cc1ccc(-n2c(-c3ccc(Br)cc3)c[n+]3c2CCc2ccc4cccnc4c2-3)cc1	-6	i	83*	-1	-4	99*	72*
C[C@@H]1CN([C@@H](C)CO)C(=O)c2cc(Br)cnc2O[C@H]1CN(C)Cc1cccnc1	.	i	5	-1	5	.	.
COc1ccc(NC(=O)/C(Cl)=C(/Cl)S(=O)Cc2ccc(Cl)cc2)cn1 (centres undefined)	.	i	87*	0	-3	99*	34
C=C(C)Cn1c(SCC(=O)N/N=C(\C)c2ccc([N+](=O)[O-])cc2)nnc1-c1ccc(Br)cc1	.	.	.	.	-1	.	.
CN(C)S(=O)(=O)c1ccc(C(=O)Nc2nc(-c3ccccc3)c(C(=O)c3ccccc3)s2)cc1	-4	i	-11	1	18	.	.
C[C@H](NC(=O)c1ccco1)C(=O)Nc1cc(S(=O)(=O)N2CCCC2)ccc1OCC(F)(F)F	.	i	-11	-2	-5	.	.
NC1=C(Cl)C(=O)c2ccc(S(N)(=O)=O)cc2C1=O	.	i	72*	-17	-14	10	19
CCc1nnc(NC(=O)c2nc(S(=O)(=O)Cc3ccc(C)cc3)ncc2Cl)s1	3	i	54	-2	1	59	13
CC[C@@H](CO)NCCN[C@@H](CC)CO	.	.	.	.	-2	.	.
CN(C)c1nc(N)nc(CSc2nnnn2-c2ccc(Cl)cc2)n1	.	i	2	0	-7	.	.
Cc1cc(Nc2ccccc2)nc(NCc2ccccc2)n1	1	i	88*	0	2	96*	81*
CCNC(=S)N(Cc1cccs1)Cc1cc2cc(OCC)ccc2[nH]c1=O	2	i	-21	-1	2	.	.
COC(=O)c1cn(-c2ccc3c(c2)[C@]2(CC(=O)N(C)C2c2ccccc2)C(=O)N3CC(C)C)nn1 (some centres undefined)	.	.	.	.	-1	.	.
Cc1cc(C(=O)COc2ccccc2C(N)=O)c(C)n1CC1CCCO1 (centres undefined)	1	i	69	1	0	90*	69
CC(C)(C)C(=O)OC12CCCN(C1)/C(=C/c1ccncc1)C2 (centres undefined)	.	.	.	.	2	.	.
COC(=O)N=Nc1c(O)[nH]c2ccc(Br)cc12	-5	i	-31	-3	-6	.	.
Cc1c(C(=O)Nc2ccc3c(c2)OCCO3)sc2nc(-c3ccccc3)cn12	2	i	66	0	-6	69	57
O=C(NCc1ccccc1)N1CCN(c2ccc(F)cc2)CC1	1	i	-13	3	5	.	.
Cc1ccc2[nH]c3c(N4CCc5ccccc5C4)ncnc3c2c1	-2	i	68	3	0	94*	77*
O=C(CCNS(=O)(=O)c1ccc(OC(F)(F)F)cc1)N1CCN(C/C=C/c2ccccc2)CC1	3	i	55	-1	-1	56	45
O=C(NNc1ccccc1)C(=O)NNS(=O)(=O)c1ccc([N+](=O)[O-])cc1	-2	i	58	-5	-5	53	26
Cc1ccc(-c2nc(CSCC(=O)NCC3CCCO3)c(C)o2)cc1 (centres undefined)	1	i	49	5	10	62	45
CC1=C(C(=O)N2CCCC(C(=O)c3cccc(C(F)(F)F)c3)C2)OCCO1 (centres undefined)	1	i	-21	1	-2	.	.
CC(C)Oc1cccc(C(=O)C2CCCN(Cc3cnc(N4CCCC4)s3)C2)c1 (centres undefined)	3	i	-4	-2	-2	.	.
